# Shown are actives, neighbours in structure and some others; about 1.1% of the full set was active somewhere.
# FAS-TE inh: FAS thioesterase (human) inhibition; inhibition, % at 15 µM; P49327; recombinant FAS-TE, OMFH fluorogenic substrate, fluorescence endpoint; AID 602261; hit rate 0.67% among 360,000;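 active = compounds whose normalised, plate-corrected inhibition of enzyme fluorescence in the single-dose primary screen is 50% or more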;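 also: 0% = DMSO with enzyme and 100% = substrate without enzyme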
# GASC-1 inh: inhibitors of human GASC-1 (JMJD2C) demethylase; Q9H3R0; GST-JMJD2C(1-420) H3K9me3 demethylation, DELFIA europium; inhibition, % at 2.35 µM; hit rate 0.069% among 330,000; AID 2099;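 active = more than half of a compound's replicate wells show inhibition beyond 50%, single wells judged on their own value; inconclusive = some, but no more than half, of replicates pass 50% inhibition; inactive = no replicate passes 50% inhibition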;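 also: signal counts dimethyl H3K9 product captured on neutravidin plate; 0% = median of DMSO wells and 100% = 0.3 times that DMSO median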
# Target sequence (Q9H3R0 1-420 limits assumed): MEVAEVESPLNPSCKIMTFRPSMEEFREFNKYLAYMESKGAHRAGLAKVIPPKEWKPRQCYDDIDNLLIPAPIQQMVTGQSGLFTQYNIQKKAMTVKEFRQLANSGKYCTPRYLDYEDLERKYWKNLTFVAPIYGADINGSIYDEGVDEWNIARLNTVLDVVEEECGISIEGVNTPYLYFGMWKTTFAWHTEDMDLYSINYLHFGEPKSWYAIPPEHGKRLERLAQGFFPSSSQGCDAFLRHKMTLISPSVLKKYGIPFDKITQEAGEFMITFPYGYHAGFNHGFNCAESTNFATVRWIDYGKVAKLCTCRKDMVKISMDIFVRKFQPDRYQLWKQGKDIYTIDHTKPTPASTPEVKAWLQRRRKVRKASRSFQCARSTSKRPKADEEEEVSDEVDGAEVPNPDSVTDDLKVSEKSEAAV
# SENP1 FRET inh: SENP1 (human) catalytic domain inhibition; Q9P0U3; recombinant SENP1 catalytic domain, CyPet-SUMO1-YPet FRET cleavage; inhibition, % at 10 µM; hit rate 0.21% among 360,000; AID 624204;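 active = inhibition at least 30% at 10 µM, raw YFP signal under a set limit, fluorescence ratio 0.5 to 1.5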;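 also: 0% = enzyme with DMSO and 100% = no enzyme wells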
# Target sequence (Q9P0U3 419-644 limits assumed): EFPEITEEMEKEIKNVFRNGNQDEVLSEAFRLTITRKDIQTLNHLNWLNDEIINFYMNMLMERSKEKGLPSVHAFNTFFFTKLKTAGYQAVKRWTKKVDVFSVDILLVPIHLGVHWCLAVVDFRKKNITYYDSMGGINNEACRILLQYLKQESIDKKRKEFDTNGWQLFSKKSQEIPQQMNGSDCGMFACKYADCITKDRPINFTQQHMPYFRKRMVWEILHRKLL
#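 Test system: human SENP1 catalytic domain; medium: Tris pH 8 buffer plus EDTA, NaCl, BME, BSA, NP40, catalase; incubation: 50 min reaction at room temperature; technique: FRET, CFP and YFP emission; controls: no-enzyme low control and enzyme-plus-DMSO high control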
# Arr AP2 block: human beta-arrestin and AP2 interaction inhibition; FITC-arrestin peptide / GST-AP2 beads, flow cytometry; AP2 beta2 appendage carries R879A mutation; inhibition, % at 10 µM; hit rate 0.31% among 340,000; AID 504490;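 active = inhibition above a set limit, near 3 SD of compounds lacking own fluorescence, cut at about 54% in these data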;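 also: plate controls were DMSO wells for no effect and 5 µM unlabelled arrestin peptide for full effect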
#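 test system = AP2 appendage R879A on GSH beads | buffer or medium = PBS plus Tween 20 (0.05%) and BSA (0.1%) | incubation = 12 min plus 1 h, RT | detection = bead flow cytometry, FITC channel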
# FAS-TE inh conf: FAS thioesterase (human) inhibition, confirmation; shares compounds with FAS-TE inh; recombinant FAS-TE, OMFH fluorogenic substrate, fluorescence; inhibition, % at 15 µM; hit rate 45% among 2,300;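 active = compounds inhibiting the enzyme by at least 50% at 15 µM in any one of the replicates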;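 also: 0% = enzyme with DMSO only and 100% = wells lacking enzyme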
# Starred values were filed as active, the others as inactive; u = inconclusive; x = no result given.
SMILES,FAS-TE inh,GASC-1 inh,SENP1 FRET inh,Arr AP2 block,FAS-TE inh conf
COc1ccc(S(=O)(=O)Nc2ccc3c(c2)C(=O)N([C@H](C)CO)C[C@H](C)[C@@H](CN(C)C(=O)Nc2ccc(C(F)(F)F)cc2)OCCCC[C@H](C)O3)cc1,62.8*,x,0.0,x,23.5
CCNC(=O)COc1ccc(CC)cc1,-9.5,6.0,0.9,5.5,x
CN(Cc1ccccc1)C(=O)COC(=O)c1cc(Cl)nc(Cl)c1,50.7*,-1.0,3.0,-9.7,64.2*
CCN(CC)S(=O)(=O)c1ccc(N2CCc3ccccc3C2)nc1,63.9*,3.4,-27.4,-0.6,63.2*
Cc1cc(N2CCN(C(c3ccccc3)c3ccc(Cl)cc3)CC2)n2ncnc2n1 (stereo not given),57.7*,1.8,0.1,2.1,20.8
COc1ccc(C2=NN(C(=O)CSc3nc(=O)n4cc(C)ccc4n3)C(c3ccc(C)cc3)C2)cc1 (stereo not given),69.4*,7.1,-2.9,-0.1,40.2*
CCn1c(SCC(=O)Nc2oc(-c3ccccc3)c(-c3ccccc3)c2C#N)nnc1-c1cc(OC)cc(OC)c1,53.9*,4.1,0.1,2.8,2.7
COc1ccc(C2NC(=O)NC(C)=C2C(=O)OCc2ccccc2)cc1 (stereo not given),4.5,-17.3,1.6,10.0,x
Cc1ccc(S(=O)(=O)Nc2ccc3c(c2)CC(=O)N([C@H](C)CO)C[C@@H](C)[C@H](CN(C)Cc2ccc(-c4ccccc4)cc2)O3)cc1,73.2*,-4.1,2.3,3.5,23.2
O=C(CN1CCN(S(=O)(=O)c2ccccc2)CC1)Nc1ccc(Cl)c([N+](=O)[O-])c1,77.8*,-4.4,0.5,-10.7,18.3
CCCCC(=O)Nc1ccccc1C(=O)OCC(=O)c1ccc2c(c1)OCCO2,56.5*,-2.3,3.3,1.2,29.7
CCOC(=O)C1(Cc2cccc(Cl)c2)CCCN(C(=O)CCNC(C)=O)C1 (stereo not given),-4.2,-5.6,-2.4,14.8,x
COc1ccc(S(=O)(=O)N2CCCCCC2)cc1NC(=O)c1ccccc1,1.7,-24.3,-0.5,5.5,x
COc1ccc(SCCN2CC[C@@H](NC(=O)OCc3ccccc3)CCC2=O)cc1,-36.8,1.2,2.0,-7.1,x
O=C(COc1ccc([N+](=O)[O-])cc1)Nc1ccc2c(c1)OCO2,58.9*,22.1,-1.1,-2.0,41.1
O=C(NCc1cccs1)C(=O)NCC1OCCCN1S(=O)(=O)c1cc(F)ccc1F (stereo not given),-1.6,6.7,-2.3,11.7,x
Cc1cc(C)nc(N/N=C/C2=C(N3CCOCC3)C(=C\c3ccc(Cl)cc3)/CC2)n1,4.8,-2.2,-0.9,12.2,x
COc1cc(/C=N/Nc2nc(N3CCCCC3)nc(N3CCCCC3)n2)ccc1OC(=O)c1ccco1,x,1.4,x,x,x
COc1cc(NC(=O)N[C@@H](CCSC)C(=O)O)cc(OC)c1,-3.0,7.9,-1.8,-9.5,x
COc1cccc2c1cc1c(=O)n(CC(=O)N3CCCCCC3)nc(C)n12,-5.1,-8.4,-0.5,-0.1,x
Cc1c(C(=O)Nc2ccc(Cl)cc2)c2ccccn2c1C(=O)c1ccc([N+](=O)[O-])cc1,71.2*,14.3,-0.1,31.7,13.5
O=C1C2C(c3ccccc3)(C(=O)N1c1ccc(Cl)cc1)C2(c1ccccc1)c1ccccc1 (stereo not given),59.7*,0.2,-1.6,-2.1,26.6
COc1ccc2[nH]c(=O)c(CN(Cc3cccs3)C(=S)Nc3cccc(C)c3)cc2c1,72.5*,4.4,1.5,22.9,7.3
N#C/C(=C\c1c(N2CCC(C(N)=O)CC2)nc2ccccn2c1=O)S(=O)(=O)c1ccc(Cl)cc1,54.6*,-10.6,-35.0,35.5,29.8*
CC(=O)Nc1ccc(NC(=O)Nc2cc(C)cc(C)c2)cc1,-7.0,-6.5,-2.8,-4.2,x
SMILES,FAS-TE inh,GASC-1 inh,SENP1 FRET inh,Arr AP2 block,FAS-TE inh conf
Cc1nnc(Sc2cc(NCCO)c([N+](=O)[O-])c3nonc23)s1,64.8*,-43.6,-15.5,0.2,63.6*
COc1ccccc1NS(=O)(=O)c1cc(NC(=O)c2ccccc2C)ccc1N1CCOCC1,53.3*,x,1.3,-14.9,14.9
CCNC(=O)NC(=O)C(C)OC(=O)c1ccc(SC)cc1OC (stereo not given),-3.5,-0.9,2.6,-9.8,x
COC(=O)C1=C(C(=O)OC)[C@]2([C@H]3CC=CCN[C@@H](Cc4ccccc4)C(=O)N3Cc3ccccc3)C=C[C@H]1O2,53.7*,x,-0.3,1.9,13.4
O=C1OCCN1C(=O)[C@H]1[C@H](c2ccccc2)C(c2ccccc2)=NN1c1ccc(Br)cc1,90.3*,x,-115.1,-8.9,40.7
O=[N+]([O-])c1cc(-c2nnc(C34CC5CC(CC(C5)C3)C4)o2)cc([N+](=O)[O-])c1,52.7*,-0.2,2.1,-4.7,11.6
CN1CCN(C(=O)c2cc3c(c(-c4cccc(Br)c4)n2)[C@@H](CCO)N(S(=O)C(C)(C)C)C3)CC1 (stereo not given in full),-17.9,x,-2.7,x,x
O=C(NC1CCCCC1)C1CCCN1C(=O)NCc1ccccc1 (stereo not given),-5.2,-6.5,0.7,33.7,x
O=C(CN(Cc1ccccc1)C(=O)CNS(=O)(=O)c1ccc(F)cc1)NCc1ccco1,3.8,5.0,0.5,-4.0,x
COc1ccc([C@H]2CC(=O)C=C(c3ccc(O)cc3)C2)cc1OC,-3.8,-0.7,-17.7,-2.9,x
COc1ccc2c(c1)[C@H]1[C@H](CO2)[C@H](c2ccccc2)[C@]2(C)C(=O)Nc3cc(OC)c(OC)cc3C(=O)N12,35.7,1.1,-17.5,-6.6,x
O=C(c1ccc(Cl)c([N+](=O)[O-])c1)N1CCN(S(=O)(=O)c2ccc(Cl)cc2)CC1,50.7*,4.6,1.3,0.0,30.5*
COC(=O)c1ccccc1NC(=S)N(Cc1ccc2c(c1)OCO2)Cc1cc2ccc(C)cc2[nH]c1=O,79.4*,-7.9,-0.5,-5.7,29.3
CCOC(=O)c1ccc(N2C(=O)CC(NNC(=O)c3ccc(Br)s3)C2=O)cc1 (stereo not given),3.2,4.7,1.8,35.6,x
COC(=O)[C@@]1(C(C)C)N=C(c2cc(OC)c(OC)c(OC)c2)[C@]2(O1)C(=O)N(C)c1ccc(Cl)cc12,6.5,x,2.6,x,x
CCOC1=C2[C@@H](CN(S(=O)(=O)c3ccc(C)cc3)[C@H]2c2cccc3ccccc23)[C@H]2C(=O)N(c3ccccc3)C(=O)[C@H]2C1,77.1*,x,3.9,x,14.0
COC(=O)c1ccccc1NC(=S)N(Cc1ccc2c(c1)OCO2)Cc1cc2cc(C)ccc2[nH]c1=O,45.4,-5.4,1.1,-14.1,x
CCc1ccc(NS(=O)(=O)c2cc3c(cc2C)n(C)c(=O)c(=O)n3C)cc1,74.1*,-4.6,1.6,-1.0,82.5*
